{"source": "paper PMC2638640", "about": "(Toxicological Sciences, 2008)", "key": {"[1]": {"assay": "Rate constants for reaction of type 2 alkenes with cysteine sulfhydryl groups", "assay_type": "physicochemical", "conditions": "second-order rate of reaction with L-cysteine at pH 7.4", "how_it_was_run": "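L-Cysteine was incubated with molar excess of test alkene at pH 7.4 or 8.8, with remaining sulfhydryl measured over time by DTNB absorbance. Pseudo-first-order constants (k1) came from these plots, then second-order constants (k2). Thiolate-corrected constants via log(k k2) = log k2 + pKa – pH, taking sulfhydryl pKa 8.5; n = 4–6 at pH 7.4.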"}, "[2]": {"system": "membrane ^3H-DA transport in striatal synaptosomes", "assay": "Inhibition of synaptosomal membrane ^3H-DA transport", "assay_type": "biochemical, rat", "conditions": "for effect of nucleophile on in vitro neurotoxicity of HNE: nucleophile 500μM, HNE-exposed striatal synaptosomes; for effect on synaptosomal uptake: nonconjugated analogs, striatal synaptosomes", "how_it_was_run": "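Striatal synaptosomes from adult male Sprague-Dawley rats (Percoll gradient, 15%/23% interface), 10 μg protein, were exposed 15 min at 30°C to graded concentrations of test compound or Krebs-HEPES buffer. Samples were washed, filter-trapped and superfused 3 min with 0.30μM 3H-DA. Uptake measured ± Na+ (choline substitution), by scintillation. IC50 (95% CI) by nonlinear regression; n = 4–6.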"}, "[3]": {"system": "total free sulfhydryl content in synaptosomes", "assay": "Loss of free sulfhydryl groups in synaptosomes", "assay_type": "biochemical, rat", "conditions": "nonconjugated analogs, striatal synaptosomes", "how_it_was_run": "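Rat striatal synaptosomes (200 μg protein) were incubated 15 min with graded concentrations of test compound or control buffer, then solubilized in 1% SDS. DTNB (3mM) added; after 5 min equilibration at 25°C, absorbance read at 412 nm against a no-DTNB blank. Free thiol calculated from the extinction coefficient 1.36 × 10^4/M/cm; n = 4–6.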"}, "[4]": {"system": "^3H-DA transport in striatal synaptic vesicles", "assay": "Inhibition of vesicular ^3H-DA transport", "assay_type": "biochemical, rat", "conditions": "nonconjugated analogs, data not shown", "how_it_was_run": "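Rat striatal synaptic vesicles (P5 pellet after osmotic shock of crude synaptosomes), 3 μg protein, were exposed 15 min to graded concentrations of test compound or assay buffer. They were then incubated 3 min at 30°C with Mg2+-ATP (2mM) and 0.30μM 3H-DA. Reaction stopped with cold buffer, followed by rapid filtration and scintillation counting. Nonspecific uptake: 4°C without Mg2+-ATP. IC50 (95% CI) by nonlinear regression; n = 3–5.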"}, "[5]": {"conditions": "ref Doorn and Petersen, 2002, 2003; cited from earlier work"}}, "data": [{"smiles": "C=CC=O", "note": "[Acrolein, acrolein]", "values": [{"measurement": "Log k2 (pH = 7.4)", "setting": "[1]", "result": 2.596}]}, {"smiles": "C=CC(C)=O", "note": "[MVK, methyl vinyl ketone]", "values": [{"measurement": "Log k2 (pH = 7.4)", "setting": "[1]", "result": 2.048}]}, {"smiles": "CC(=O)N[C@@H](CS)C(=O)O", "note": "[NAC, N-acetyl-L-cysteine]", "values": [{"measurement": "effect of nucleophile on in vitro neurotoxicity of HNE", "setting": "[2]", "result": "significantly reduced HNE neurotoxicity"}]}, {"smiles": "C=CCO", "note": "[Allyl alcohol, allyl alcohol]", "values": [{"measurement": "effect on synaptosomal sulfhydryl content", "setting": "[3]", "result": "did not affect"}, {"measurement": "effect on synaptosomal uptake", "setting": "[2]", "result": "did not affect"}, {"measurement": "effect on vesicular uptake", "setting": "[4]", "result": "did not affect vesicular uptake"}]}, {"smiles": "CCC=O", "note": "[Propanal, propanal]", "values": [{"measurement": "effect on synaptosomal sulfhydryl content", "setting": "[3]", "result": "did not affect"}, {"measurement": "effect on synaptosomal uptake", "setting": "[2]", "result": "did not affect"}, {"measurement": "effect on vesicular uptake", "setting": "[4]", "result": "did not affect vesicular uptake"}]}, {"smiles": "NCCC(=O)N[C@@H](Cc1cnc[nH]1)C(=O)O", "note": "[carnosine, β-alanyl-L-histidine]", "values": [{"measurement": "effect of nucleophile on in vitro neurotoxicity of HNE", "setting": "[2]", "result": "neither NAL nor carnosine affected the in vitro neurotoxicity of HNE"}]}, {"smiles": "CC(=O)N[C@@H](CCCCN)C(=O)O", "note": "[NAL, N-acetyl-L-lysine]", "values": [{"measurement": "effect of nucleophile on in vitro neurotoxicity of HNE", "setting": "[2]", "result": "neither NAL nor carnosine affected the in vitro neurotoxicity of HNE"}]}, {"smiles": "CCCCCC(O)C=CC=O", "note": "(stereo not drawn) [HNE, 4-Hydroxy-2-nonenal]", "values": [{"measurement": "Log k2 (pH = 7.4)", "setting": "[1]", "result": 0.938}, {"measurement": "second-order rate constant k2 (mean ± SD), Cys toward HNE", "setting": "[5]", "result": "1.33 ± 0.083 M^∧(−1)s^∧(−1)"}, {"measurement": "second-order rate constant k2 (mean ± SD), His toward HNE", "setting": "[5]", "result": "2.14 ± 0.312 × 10^−3 M^∧(−1)s^∧(−1)"}, {"measurement": "second-order rate constant k2 (mean ± SD), Lys toward HNE", "setting": "[5]", "result": "1.33 ± 0.050 × 10^−3 M^∧(−1)s^∧(−1)"}]}]}
